pIC50: −log10 of the molar value. Where a SMILES comes first, the peptide text is derived from it. [ ]: non-standard residue; d: D form. The star is where a group is joined. X1 = COc1cccc2c1C(=O)c1c(O)c3c(c(O)c1C2=O)C[C@@](O)(/C(C)=N/OCC(=O)*)C[C@@H]3O[C@H]1C[C@H](N)[C@H](O)[C@H](C)O1; Phe(4-Cl) = N[C@@H](Cc1ccc(Cl)cc1)C(=O)O
Columns and labels:
HT-29 [1] = experiment: Cytostatic activity against human HT-29 cells preincubated for 24 hrs under serum free condition followed by compound washout and further incubation for 48 hrs in presence of serum by MTT assay; assay type: functional, cell-based
Outline: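 HT-29 cells were exposed to the compound for 24 h, washed, and kept a further 48 h. Viability was read by MTT. Absorbances were normalized to untreated controls and fitted by nonlinear regression to dose-response curves to give IC50.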

[2] = Drug uptake in human HT-29 cells at 100 uM incubated for 3 hrs by flow cytometry; assay type: ADME, cell-based; settings: ht-29, 3 h
Outline: (§1)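 HT-29 cells were exposed to 100 µM conjugate for 3 h. Flow cytometry recorded the percentage of Dau-positive cells and the mean fluorescence intensity, in duplicate.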

[3] = Retention time of the compound using 0.1% TFA in water and 0.1% TFA in acetonitrile-water (80:20 v/v) as eluents by RP-HPLC analysis; assay type: physicochemical
Outline: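 Analytical RP-HPLC. Eluent A was 0.1% TFA in water and eluent B was 0.1% TFA in acetonitrile-water (80:20, v/v). Gradient: 0% B held to 5 min, then to 90% B at 50 min. Flow 1 mL/min, detection at 220 nm. The column was a Phenomenex Aeris Peptide XB-C18 (250×4.6 mm, 3.6 μm) or a Nucleosil C18 (5 μm, 100 Å, 250×4.6 mm), depending on the conjugate series.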

[4] = Stability in serum free medium at 30 uM incubated for 3 hrs by LC/MS analysis
Outline: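 Conjugates (30 μM) were incubated at 37 °C in serum-free medium. Samples were taken at 0 and 3 h, quenched with acetic acid, lyophilised, desalted on C18 spin columns and analysed by LC-MS.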

[5] = Drug uptake in human HT-29 cells at 100 uM incubated for 3 hrs by flow cytometry relative to control; assay type: ADME, cell-based; settings: ht-29, 3 h; outline: as §1
[6] = Drug uptake in human HT-29 cells assessed as increase in fluorescence intensity at 25 uM incubated for 3 hrs by flow cytometry; assay type: ADME, cell-based; settings: ht-29, 3 h
[7] = Stability in 2.5% fetal bovine serum containing medium at 30 uM measured after 24 hrs by LC/MS analysis; assay type: ADME, cell-free, Bos taurus; settings: cattle
Outline: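 Conjugates (30 μM) were incubated at 37 °C in medium containing 2.5% FBS. Samples were taken at 0, 3, 6 and 24 h, quenched with acetic acid, lyophilised, desalted on C18 spin columns and analysed by LC-MS. Cleavage products were identified by mass.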

[8] = Drug metabolism in rat liver lysosomes homogenate assessed as increase in Dau = Aoa-Leu-OH metabolite formation at 0.05 ug/ul after 1 hr by LC-MS analysis; assay type: ADME, subcellular, Lysosome; settings: tissue homogenate
Outline: (§2)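 Conjugates and rat liver lysosomal homogenate were each used at 0.05 µg/µL. Samples were taken at 0, 1, 3, 6 and 24 h. Metabolites were identified by LC-MS on a C18 column with a formic acid/acetonitrile gradient.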

[9] = Drug metabolism in rat liver lysosomes homogenate assessed as Dau-containing metabolite formation at 0.05 ug/ul after 24 hrs by LC-MS analysis; assay type: ADME, subcellular, Lysosome; settings: tissue homogenate; outline: as §2
[10] = Drug uptake in human HT-29 cells assessed as increase in fluorescence intensity at 6.25 to 100 uM incubated for 3 hrs by flow cytometry; assay type: ADME, cell-based; settings: ht-29, 3 h
Outline: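 HT-29 cells were incubated for 3 h with conjugates at 6.25–100 µM. Cellular uptake of Dau fluorescence was measured by flow cytometry, in duplicate.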

[11] = Solubility of compound; assay type: physicochemical
HT-29 [12] = experiment: Cytotoxicity against human HT-29 cells assessed as reduction in cell viability by measuring decrease in fluorescence intensity at 100 uM incubated for 3 hrs by flow cytometry; assay type: cell-based; settings: ht-29, 3 h

| SMILES | pIC50 (HT-29 [1]) | Drug uptake [2] | Retention time [3] | Stability [4] | Drug uptake [5] | Drug uptake [6] | Stability [7] | Drug metabolism [8] | Drug metabolism [9] | Drug uptake [10] | solubility [11] | Activity (HT-29 [12]) |
| --- | --- | --- | --- | --- | --- | --- | --- | --- | --- | --- | --- | --- |
| COc1cccc2c1C(=O)c1c(O)c3c(c(O)c1C2=O)C[C@@](O)(/C(C)=N/OCC(=O)N[C@@H](CC(C)C)C(=O)N[C@@H](CCCNC(=N)N)C(=O)N[C@@H](CCCNC(=N)N)C(=O)N[C@@H](Cc1ccc(O)cc1)C(=O)N[C@@H](C)C(=O)N[C@@H](Cc1cnc[nH]1)C(=O)N[C@@H](CC(C)C)C(=O)NCC(=O)N[C@@H](Cc1ccc(O)cc1)C(=O)N[C@@H](C)C(=O)N[C@H](C(N)=O)[C@@H](C)O)C[C@@H]3O[C@H]1C[C@H](N)[C@H](O)[C@H](C)O1 (X1-LRRYAHLGYAT-NH2) | < 4.00 | Active | 27.7 to 30.4 min |  |  |  |  |  |  |  |  |  |
| COc1cccc2c1C(=O)c1c(O)c3c(c(O)c1C2=O)C[C@@](O)(/C(C)=N/OCC(=O)N[C@@H](CC(C)C)C(=O)N[C@@H](CCCNC(=N)N)C(=O)N[C@@H](CCCNC(=N)N)C(=O)N[C@@H](Cc1ccc(O)cc1)C(=O)N[C@H](C(=O)N[C@@H](C)C(=O)N[C@@H](CC(C)C)C(=O)NCC(=O)N[C@@H](Cc1ccc(O)cc1)C(=O)N[C@@H](C)C(=O)N[C@H](C(N)=O)[C@@H](C)O)C(C)C)C[C@@H]3O[C@H]1C[C@H](N)[C@H](O)[C@H](C)O1 (X1-LRRYVALGYAT-NH2) | 4.43 | Active | 29 to 31.7 min |  |  |  |  |  |  |  |  |  |
| COc1cccc2c1C(=O)c1c(O)c3c(c(O)c1C2=O)C[C@@](O)(/C(C)=N/OCC(=O)N[C@@H](CC(C)C)C(=O)N[C@@H](CCCNC(=N)N)C(=O)N[C@@H](CCCNC(=N)N)C(=O)N[C@@H](Cc1ccc(O)cc1)C(=O)N[C@H](C(=O)N[C@@H](Cc1cnc[nH]1)C(=O)N[C@@H](C)C(=O)NCC(=O)N[C@@H](Cc1ccc(O)cc1)C(=O)N[C@@H](C)C(=O)N[C@H](C(N)=O)[C@@H](C)O)C(C)C)C[C@@H]3O[C@H]1C[C@H](N)[C@H](O)[C@H](C)O1 (X1-LRRYVHAGYAT-NH2) | < 4.00 | Active | 27.2 to 29.9 min |  |  |  |  |  |  |  |  |  |
| COc1cccc2c1C(=O)c1c(O)c3c(c(O)c1C2=O)C[C@@](O)(/C(C)=N/OCC(=O)N[C@@H](CC(C)C)C(=O)N[C@@H](CCCNC(=N)N)C(=O)N[C@@H](CCCNC(=N)N)C(=O)N[C@@H](Cc1ccc(O)cc1)C(=O)N[C@H](C(=O)N[C@@H](Cc1cnc[nH]1)C(=O)N[C@@H](CC(C)C)C(=O)N[C@@H](C)C(=O)N[C@@H](Cc1ccc(O)cc1)C(=O)N[C@@H](C)C(=O)N[C@H](C(N)=O)[C@@H](C)O)C(C)C)C[C@@H]3O[C@H]1C[C@H](N)[C@H](O)[C@H](C)O1 (X1-LRRYVHLAYAT-NH2) | 4.55 to 4.62 |  | 28.6 to 31.3 min | Stable | 80% | Active | Stable |  |  |  |  |  |
| COc1cccc2c1C(=O)c1c(O)c3c(c(O)c1C2=O)C[C@@](O)(/C(C)=N/OCC(=O)N[C@@H](CC(C)C)C(=O)N[C@@H](CCCNC(=N)N)C(=O)N[C@@H](CCCNC(=N)N)C(=O)N[C@@H](Cc1ccc(O)cc1)C(=O)N[C@H](C(=O)N[C@@H](Cc1cnc[nH]1)C(=O)N[C@@H](CC(C)C)C(=O)N[C@@H](Cc1ccccc1)C(=O)N[C@@H](Cc1ccc(O)cc1)C(=O)N[C@@H](CC(C)C)C(=O)N[C@H](C(N)=O)[C@@H](C)O)C(C)C)C[C@@H]3O[C@H]1C[C@H](N)[C@H](O)[C@H](C)O1 (X1-LRRYVHLFYLT-NH2) | 5.49 |  | 30.7 to 32.3 min | Stable |  |  | Stable | Metabolite_Detected | Metabolite_Detected | Active | Soluble |  |
| COc1cccc2c1C(=O)c1c(O)c3c(c(O)c1C2=O)C[C@@](O)(/C(C)=N/OCC(=O)N[C@@H](CC(C)C)C(=O)N[C@@H](CCCNC(=N)N)C(=O)N[C@@H](CCCNC(=N)N)C(=O)N[C@@H](Cc1ccc(O)cc1)C(=O)N[C@H](C(=O)N[C@@H](Cc1cnc[nH]1)C(=O)N[C@@H](CC(C)C)C(=O)NCC(=O)N[C@@H](C)C(=O)N[C@@H](C)C(=O)N[C@H](C(N)=O)[C@@H](C)O)C(C)C)C[C@@H]3O[C@H]1C[C@H](N)[C@H](O)[C@H](C)O1 (X1-LRRYVHLGAAT-NH2) | < 4.00 | Active | 27.4 to 30.1 min |  |  |  |  |  |  |  |  |  |
| COc1cccc2c1C(=O)c1c(O)c3c(c(O)c1C2=O)C[C@@](O)(/C(C)=N/OCC(=O)N[C@@H](CC(C)C)C(=O)N[C@@H](CCCNC(=N)N)C(=O)N[C@@H](CCCNC(=N)N)C(=O)N[C@@H](Cc1ccc(O)cc1)C(=O)N[C@H](C(=O)N[C@@H](Cc1cnc[nH]1)C(=O)N[C@@H](CC(C)C)C(=O)NCC(=O)N[C@@H](Cc1ccc(O)cc1)C(=O)N[C@@H](C)C(=O)N[C@@H](C)C(N)=O)C(C)C)C[C@@H]3O[C@H]1C[C@H](N)[C@H](O)[C@H](C)O1 (X1-LRRYVHLGYAA-NH2) | 4.15 | Active | 28 to 30.7 min |  |  |  |  |  |  |  |  |  |
| COc1cccc2c1C(=O)c1c(O)c3c(c(O)c1C2=O)C[C@@](O)(/C(C)=N/OCC(=O)N[C@@H](CC(C)C)C(=O)N[C@@H](CCCNC(=N)N)C(=O)N[C@@H](CCCNC(=N)N)C(=O)N[C@@H](Cc1ccc(O)cc1)C(=O)N[C@H](C(=O)N[C@@H](Cc1cnc[nH]1)C(=O)N[C@@H](CC(C)C)C(=O)N[C@@H](Cc1ccc(Cl)cc1)C(=O)N[C@@H](Cc1ccc(O)cc1)C(=O)N[C@@H](C)C(=O)N[C@H](C(N)=O)[C@@H](C)O)C(C)C)C[C@@H]3O[C@H]1C[C@H](N)[C@H](O)[C@H](C)O1 (X1-LRRYVHL[Phe(4-Cl)]YAT-NH2) | 5.44 |  | 31.3 to 34 min | Stable |  |  | Stable | Metabolite_Detected | Metabolite_Detected | Active | Soluble | Toxic |

— ChEMBL document CHEMBL4350976, “Sequence modification of heptapeptide selected by phage display as homing device for HT-29 colon cancer cells to improve the anti-tumour activity of drug delivery systems” (Eur J Med Chem, 2019)
